ChEMBL document CHEMBL1147771, “Synthesis and antibacterial activity of 9-substituted minocycline derivatives” (2006)
Converted amounts (≈) assume the structure as drawn.

How the values were obtained:
Format in all cases: functional
Escherichia coli [1] = assay: Antibacterial activity against Minocylcine sensitive Escherichia coli 89-2
Method in brief: (§1)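 MICs determined by agar dilution.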

Escherichia coli [2] = assay: Antibacterial activity against Minocycline sensitive Escherichia coli 88-2; method in brief: as §1
Staphylococcus aureus [3] = assay: Antibacterial activity against Staphylococcus aureus UBMS 90-3; method in brief: as §1
Escherichia coli [4] = assay: Antibacterial activity against Escherichia coli UBMS 89-1 carrying tetM-resistant determinant
Method in brief: (§2)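 Antibacterial activity determined by agar dilution.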

Escherichia coli [5] = assay: Antibacterial activity against Escherichia coli UBMS 88-1 carrying tetB-resistant determinant; method in brief: as §2
Enterococcus faecalis = assay: Antibacterial activity against Enterococcus faecalis ATCC 29212; method in brief: as §1
Staphylococcus aureus [6] = assay: Antibacterial activity against Staphylococcus aureus Smith; method in brief: as §1
Staphylococcus aureus [7] = assay: Antibacterial activity against Staphylococcus aureus UBMS 88-7 carrying the tetK-resistant determinant; method in brief: as §2
Staphylococcus aureus [8] = assay: Antibacterial activity against Staphylococcus aureus UBMS 90-2 carrying tetM-resistant determinant; method in brief: as §2
Staphylococcus aureus [9] = assay: Antibacterial activity against Staphylococcus aureus UBMS 90-1 carrying tetM-resistant determinant; method in brief: as §2
Escherichia coli [10] = assay: Antibacterial activity against Escherichia coli UBMS 90-4 carrying tetM-resistant determinant; method in brief: as §2
Escherichia coli [11] = assay: Antibacterial activity against Minocycline sensitive Escherichia coli 90-5; method in brief: as §2

Row | Compound | MIC (Escherichia coli [1]) [µg/mL] | MIC (Escherichia coli [2]) [µg/mL] | MIC (Staphylococcus aureus [3]) [µg/mL] | MIC (Escherichia coli [4]) [µg/mL] | MIC (Escherichia coli [5]) [µg/mL] | MIC (Enterococcus faecalis) [µg/mL] | MIC (Staphylococcus aureus [6]) [µg/mL] | MIC (Staphylococcus aureus [7]) [µg/mL] | MIC (Staphylococcus aureus [8]) [µg/mL] | MIC (Staphylococcus aureus [9]) [µg/mL] | MIC (Escherichia coli [10]) [µg/mL] | MIC (Escherichia coli [11]) [µg/mL]
1 | CN(C)c1cc(NC(=O)c2cccc(C(F)(F)F)c2)c(O)c2c1CC1CC3[C@H](N(C)C)C(=O)C(C(N)=O)=C(O)[C@@]3(O)C(=O)C1=C2O (some centres undefined) | > 32 | > 32 | 0.5 (≈ 0.776 µM) | > 32 | > 32 | 1 (≈ 1.55 µM) | 1 (≈ 1.55 µM) | 1 (≈ 1.55 µM) | 1 (≈ 1.55 µM) | 1 (≈ 1.55 µM) |  | 
2 | CN(C)c1ccc(O)c2c1C[C@H]1C[C@H]3[C@H](N(C)C)C(O)=C(C(N)=O)C(=O)[C@@]3(O)C(O)=C1C2=O [MINOCYCLINE] | 2 (≈ 4.37 µM) | 0.25 (≈ 0.546 µM) | 0.03 (≈ 0.0656 µM) | > 32 | 16 (≈ 35 µM) | 2 (≈ 4.37 µM) | 0.06 (≈ 0.131 µM) | 0.25 (≈ 0.546 µM) | 2 (≈ 4.37 µM) | 8 (≈ 17.5 µM) |  | 
3 | CN(C)c1cc(NC(=O)CNC2CCCC2)c(O)c2c1CC1CC3[C@H](N(C)C)C(=O)C(C(N)=O)=C(O)[C@@]3(O)C(=O)C1=C2O (some centres undefined) |  |  | 0.12 (≈ 0.201 µM) |  | 0.25 (≈ 0.418 µM) | 0.12 (≈ 0.201 µM) | 0.25 (≈ 0.418 µM) | 2 (≈ 3.35 µM) |  | 0.25 (≈ 0.418 µM) | 0.25 (≈ 0.418 µM) | 0.25 (≈ 0.418 µM)
4 | CC(=O)Nc1nc(C)c(S(=O)(=O)Nc2cc(N(C)C)c3c(c2O)C(O)=C2C(=O)[C@]4(O)C(O)=C(C(N)=O)C(=O)[C@@H](N(C)C)C4CC2C3)s1 (some centres undefined) | > 32 | > 32 | 2 (≈ 2.9 µM) | 32 (≈ 46.3 µM) | > 32 | 1 (≈ 1.45 µM) | 2 (≈ 2.9 µM) | 32 (≈ 46.3 µM) | 4 (≈ 5.79 µM) | 32 (≈ 46.3 µM) |  | 
5 | CN(C)CC(=O)Nc1cc(N(C)C)c2c(c1O)C(=O)C1=C(O)[C@]3(O)C(O)=C(C(N)=O)C(=O)[C@@H](N(C)C)C3CC1C2 (some centres undefined) |  |  | 0.06 (≈ 0.108 µM) |  | 0.25 (≈ 0.448 µM) | 0.06 (≈ 0.108 µM) | 0.06 (≈ 0.108 µM) | 0.5 (≈ 0.897 µM) |  | 0.12 (≈ 0.215 µM) | 0.25 (≈ 0.448 µM) | 0.12 (≈ 0.215 µM)
6 | CN(C)c1cc(NS(=O)(=O)c2cccs2)c(O)c2c1CC1CC3[C@H](N(C)C)C(=O)C(C(N)=O)=C(O)[C@@]3(O)C(=O)C1=C2O (some centres undefined) | 16 (≈ 25.9 µM) | 8 (≈ 12.9 µM) | 0.25 (≈ 0.404 µM) |  | 32 (≈ 51.7 µM) | 0.25 (≈ 0.404 µM) | 0.03 (≈ 0.0485 µM) | 2 (≈ 3.23 µM) | 0.25 (≈ 0.404 µM) | 1 (≈ 1.62 µM) |  | 
7 | CN(C)c1cc(NC(=O)c2ccccc2)c(O)c2c1CC1CC3[C@H](N(C)C)C(=O)C(C(N)=O)=C(O)[C@@]3(O)C(=O)C1=C2O (some centres undefined) | > 32 | > 32 | 1 (≈ 1.73 µM) |  | > 32 | 4 (≈ 6.94 µM) | 1 (≈ 1.73 µM) | 8 (≈ 13.9 µM) | 4 (≈ 6.94 µM) | 4 (≈ 6.94 µM) |  | 
8 | Cc1ccccc1C(=O)Nc1cc(N(C)C)c2c(c1O)C(O)=C1C(=O)[C@]3(O)C(O)=C(C(N)=O)C(=O)[C@@H](N(C)C)C3CC1C2 (some centres undefined) | > 32 | > 32 | 1 (≈ 1.69 µM) |  | 2 (≈ 3.39 µM) | 2 (≈ 3.39 µM) | 1 (≈ 1.69 µM) | 4 (≈ 6.77 µM) | 2 (≈ 3.39 µM) | 8 (≈ 13.5 µM) |  | 
9 | CN(C)c1cc(NC(=O)c2cccs2)c(O)c2c1CC1CC3[C@H](N(C)C)C(=O)C(C(N)=O)=C(O)[C@@]3(O)C(=O)C1=C2O (some centres undefined) | > 32 | > 32 | 2 (≈ 3.43 µM) | > 32 | > 32 | 8 (≈ 13.7 µM) | 2 (≈ 3.43 µM) | 32 (≈ 54.9 µM) | 4 (≈ 6.87 µM) | 4 (≈ 6.87 µM) |  | 
10 | CN(C)c1ccc(C(=O)Nc2cc(N(C)C)c3c(c2O)C(O)=C2C(=O)[C@]4(O)C(O)=C(C(N)=O)C(=O)[C@@H](N(C)C)C4CC2C3)cc1 (some centres undefined) | > 32 | > 32 | 8 (≈ 12.9 µM) | > 32 | > 32 | 8 (≈ 12.9 µM) | 4 (≈ 6.45 µM) | 16 (≈ 25.8 µM) | 8 (≈ 12.9 µM) | 16 (≈ 25.8 µM) |  | 
11 | CN(C)c1cc(NS(C)(=O)=O)c(O)c2c1CC1CC3[C@H](N(C)C)C(=O)C(C(N)=O)=C(O)[C@@]3(O)C(=O)C1=C2O (some centres undefined) | 2 (≈ 3.63 µM) | 2 (≈ 3.63 µM) | 0.12 (≈ 0.218 µM) |  | 8 (≈ 14.5 µM) | 0.06 (≈ 0.109 µM) | 0.12 (≈ 0.218 µM) | 8 (≈ 14.5 µM) | 0.06 (≈ 0.109 µM) | 0.25 (≈ 0.454 µM) |  | 
12 | CN(C)c1cc(NC(=O)CNC(C)(C)C)c(O)c2c1C[C@H]1C[C@H]3[C@H](N(C)C)C(O)=C(C(N)=O)C(=O)[C@@]3(O)C(O)=C1C2=O [TIGECYCLINE] |  |  | 0.25 (≈ 0.427 µM) |  | 0.5 (≈ 0.854 µM) | 0.12 (≈ 0.205 µM) | 0.25 (≈ 0.427 µM) | 0.5 (≈ 0.854 µM) |  | 0.12 (≈ 0.205 µM) | 0.12 (≈ 0.205 µM) | 0.25 (≈ 0.427 µM)
13 | CN(C)c1cc(NC(=O)CCC2CCCC2)c(O)c2c1CC1CC3[C@H](N(C)C)C(=O)C(C(N)=O)=C(O)[C@@]3(O)C(=O)C1=C2O (some centres undefined) |  |  | 4 (≈ 6.7 µM) |  | > 128 | 8 (≈ 13.4 µM) | 4 (≈ 6.7 µM) | 8 (≈ 13.4 µM) | 8 (≈ 13.4 µM) | 8 (≈ 13.4 µM) | > 128 | > 128
14 | CN(C)CCCC(=O)Nc1cc(N(C)C)c2c(c1O)C(=O)C1=C(O)[C@]3(O)C(O)=C(C(N)=O)C(=O)[C@@H](N(C)C)C3CC1C2 (some centres undefined) |  |  | 2 (≈ 3.41 µM) |  | > 32 | 4 (≈ 6.83 µM) | 2 (≈ 3.41 µM) | 16 (≈ 27.3 µM) | 4 (≈ 6.83 µM) | 8 (≈ 13.7 µM) | 16 (≈ 27.3 µM) | 16 (≈ 27.3 µM)
15 | CN(C)c1cc(NC(=O)c2ccccc2F)c(O)c2c1CC1CC3[C@H](N(C)C)C(=O)C(C(N)=O)=C(O)[C@@]3(O)C(=O)C1=C2O (some centres undefined) | > 32 | > 32 | 1 (≈ 1.68 µM) |  | > 32 | 4 (≈ 6.73 µM) | 1 (≈ 1.68 µM) | 8 (≈ 13.5 µM) | 2 (≈ 3.36 µM) | 4 (≈ 6.73 µM) |  | 
16 | CN(C)c1cc(NS(=O)(=O)c2ccccc2)c(O)c2c1CC1CC3[C@H](N(C)C)C(=O)C(C(N)=O)=C(O)[C@@]3(O)C(=O)C1=C2O (some centres undefined) | 16 (≈ 26.1 µM) | 8 (≈ 13.1 µM) | 4 (≈ 6.53 µM) |  | 16 (≈ 26.1 µM) | 0.06 (≈ 0.0979 µM) | 4 (≈ 6.53 µM) | 4 (≈ 6.53 µM) | 0.06 (≈ 0.0979 µM) | 4 (≈ 6.53 µM) |  | 
17 | CN(C)c1cc(NS(=O)(=O)c2ccc(Cl)cc2)c(O)c2c1CC1CC3[C@H](N(C)C)C(=O)C(C(N)=O)=C(O)[C@@]3(O)C(=O)C1=C2O (some centres undefined) | > 32 | > 32 | 0.12 (≈ 0.185 µM) |  | > 32 | 0.06 (≈ 0.0927 µM) | 0.12 (≈ 0.185 µM) | 1 (≈ 1.55 µM) | 0.12 (≈ 0.185 µM) | 0.25 (≈ 0.386 µM) |  | 
18 | CN(C)c1cc(NC(=O)CO)c(O)c2c1CC1CC3[C@H](N(C)C)C(=O)C(C(N)=O)=C(O)[C@@]3(O)C(=O)C1=C2O (some centres undefined) |  |  | 1 (≈ 1.88 µM) |  | > 32 | 32 (≈ 60.3 µM) | 0.5 (≈ 0.942 µM) | > 32 | 2 (≈ 3.77 µM) | 4 (≈ 7.54 µM) | > 32 | > 32
